Test results taken from ChEMBL document CHEMBL1129645, “A novel series of [2-[methyl(2-phenethyl)amino]-2-oxoethyl] benzene-containing leukotriene B4 antagonists: initial structure-activity relationships” (J Med Chem, 1996).

Key:
[1] = biological target: Leukotriene B4 receptor (Cavia porcellus); assay: Binding affinity for Leukotriene B4 receptor of guinea pig spleen membranes
[2] = biological target: T1, Leukotriene B4 receptor 1 (Homo sapiens, UniProt Q15722); assay: Compound tested for binding affinity against Leukotriene B4 receptor using radioligand binding assay from Human PMN cells at a concentration of 300 nM.; assay type: cell-based
Summary of the method: (§1)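 Human PMNs from acid-citrate-dextrose blood, used within 2 h, isolated by dextran sedimentation and Histopaque 1077 with hypotonic erythrocyte lysis. Cells were resuspended in Hanks/5 mM HEPES pH 7.4/1% ovalbumin. Compound in DMSO, 0.5 nM [3H]LTB4 and 3 × 10^6 PMN/mL were incubated 20 min at 4 °C, then GF/B filtered and scintillation counted. Nonspecific binding was defined with 1 µM LTB4. Read-out was % inhibition or IC50.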

[3] = system: Leukotriene B4 receptor (Cavia porcellus); assay: Compound tested for binding affinity against Leukotriene B4 receptor using radioligand binding assay from guinea pig spleen membranes at a concentration of 300 nM.; conditions: Membrane
[4] = biological target: T1, Leukotriene B4 receptor 1; assay: (§2) Compound tested for binding affinity against Leukotriene B4 receptor using radioligand binding assay from Human PMN cells; assay type: cell-based
Summary of the method: as §1

[5] = biological target: T1, Leukotriene B4 receptor 1; assay: as §2; assay type: cell-based; remark: listed apart in the source
Summary of the method: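 Cells were resuspended in Hanks/5 mM HEPES pH 7.4/1% ovalbumin. Compound in DMSO, 0.5 nM [3H]LTB4 and 3 × 10^6 PMN/mL were incubated 20 min at 4 °C, then GF/B filtered and scintillation counted. Nonspecific binding was defined with 1 µM LTB4. Read-out was % inhibition or IC50.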

T1 sequence (Q15722 whole entry): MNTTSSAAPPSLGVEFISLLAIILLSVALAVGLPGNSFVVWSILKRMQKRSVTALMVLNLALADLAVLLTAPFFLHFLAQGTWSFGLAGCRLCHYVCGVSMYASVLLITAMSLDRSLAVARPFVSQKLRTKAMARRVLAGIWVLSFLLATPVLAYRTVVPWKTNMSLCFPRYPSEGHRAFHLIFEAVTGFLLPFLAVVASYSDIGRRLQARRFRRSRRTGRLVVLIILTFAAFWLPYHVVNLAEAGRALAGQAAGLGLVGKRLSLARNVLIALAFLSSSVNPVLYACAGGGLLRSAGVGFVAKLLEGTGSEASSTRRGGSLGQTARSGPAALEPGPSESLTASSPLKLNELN

SMILES: CN(CCc1ccccc1)C(=O)Cc1cc(CC(=O)O)cc(OCc2ccccc2)c1
- IC50 [1]: 200 nM

SMILES: CN(CCc1ccccc1)C(=O)Cc1cc(OCC(=O)O)cc(OCc2ccccc2)c1
- IC50 [1]: 53.3 nM

SMILES: CN(CCc1ccccc1)C(=O)Cc1ccc(-c2ccccc2)c(CO)c1
- I [2]: 18%

SMILES: COC(=O)c1cc(CC(=O)N(C)CCc2ccccc2)ccc1-c1ccccc1
- I [2]: 0%
- I [3]: 37%

SMILES: C/C(=C\c1cc(CC(=O)N(C)CCc2ccccc2)ccc1-c1ccccc1)C(=O)O
- IC50 [1]: 65 nM

SMILES: CN(CCc1ccccc1)C(=O)Cc1cc(CC(=O)O)cc(OC/C=C/c2ccccc2)c1
- I [2]: 16%
- IC50 [1]: 1200 nM

SMILES: CN(CCc1ccccc1)C(=O)Cc1cccc(OCc2ccccc2)c1
- IC50 [1]: 225 nM

SMILES: CN(CCc1ccccc1)C(=O)Cc1ccc(OCc2ccccc2)c(/C=C/C(=O)O)c1
- I [2]: 27%
- IC50 [1]: 2.27 nM

SMILES: CN(CCc1ccccc1)C(=O)Cc1ccc(-c2ccccc2)c(/C=C/C(=O)O)c1
- IC50 [4]: 200 nM
- IC50 [1]: 44.6 nM

SMILES: CN(CCc1ccccc1)C(=O)Cc1ccc(-c2ccccc2)c(C(=O)O)c1
- IC50 [1]: 27 nM

SMILES: CN(CCc1ccccc1)C(=O)Cc1ccc(OCc2ccccc2)cc1
- IC50 [5]: 900 nM
- IC50 [1]: 65.6 nM

SMILES: C/C(=C\C(=O)O)c1cc(CC(=O)N(C)CCc2ccccc2)cc(OCc2ccccc2)c1
- I [2]: 29%
- IC50 [1]: 143 nM

SMILES: CN(CCc1ccccc1)C(=O)Cc1cc(OCc2ccccc2)ccc1C(=O)O
- I [2]: 28%
- IC50 [1]: 250 nM
